Measurements as given in paper PMC9720105 (Redox Biology, 2022).

What was measured:
[1] = tested on: NQO1, TALDO1, and GCLM mRNA in BEAS-2B cells; experiment: Quantitative RT-PCR of antioxidant genes in BEAS-2B cells; assay type: cell-based, human; settings: 0.13 μM, 48 h
Method in brief: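 BEAS-2B cells were treated with 0.13 μM test compound for 48 h. RNA was extracted, reverse transcribed (SuperScript IV) and quantified by SYBR Green qPCR. Expression was normalized to 18S by the delta-delta-Ct method. Three independent experiments, each in technical triplicate; mean and S.D.; unpaired t-test.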

[2] = tested on: HepG2 ARE-luciferase reporter cells; experiment: ARE-luciferase activity assay; assay type: cell-based; settings: 48 h, 14: maximum at 1 μM
BEAS-2B cells = experiment: Flow cytometric detection of cell viability after tBHP; assay type: cell-based, human; settings: between 500 and 16 nM, 50 μM tBHP
Method in brief: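 BEAS-2B cells (LHC-9 with pen/strep) were seeded at 1.2 × 10⁴ cells/well overnight, pre-treated with test compound for 24 h, then given 50 μM tBHP for 24 h. Harvested cells were stained with 1 μg/mL propidium iodide. Gating used FSC-A/SSC-A to exclude debris and FSC-H/FSC-A to exclude doublets. Viability was % PI-negative cells. Three independent assays, single points each; mean and S.D.; unpaired t-test.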

BEAS-2B cells proteome = experiment: Label-free quantitative MS proteomics in BEAS-2B cells; assay type: cell-based, human; settings: 0.13 μM, 48 h, vs DMSO
Method in brief: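 BEAS-2B cells received DMSO or 0.13 μM test compound for 48 h, then were lysed in 5% SDS/50 mM TEAB. 20 μg protein was processed on S-traps (chloroacetamide alkylation), digested with trypsin/Lys-C and cleaned on SDB stage tips. About 100 ng peptide ran on a 48 min C18 gradient, timsTOF DIA-PASEF. Library-free search against human UniProt, 1% precursor FDR, MaxLFQ quantitation. Hits: >1.5-fold versus DMSO, adjusted P <0.01.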

KEAP1 in HEK293T cells = KEAP1 in HEK293T cells (Homo sapiens, UniProt Q14145); experiment: KEAP1 degradation in HEK293T cells; assay type: cell-based; settings: HEK293T cells, 48 h
[3] = tested on: NRF2 downstream targets, NQO1 and HO-1; experiment: NQO1 and HO-1 protein levels in HEK293T and HCA7 cell lines; assay type: cell-based; settings: 48 h
Method in brief: (§1)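 HEK293T, HCA7 and A549 cells were grown in DMEM with 10% FBS and pen/strep; BEAS-2B in LHC-9 with pen/strep; all at 37 °C, 10% CO₂. Cells were exposed to test compound for 48 h, lysed, run on 4–12% SDS-PAGE and transferred to nitrocellulose. Blocking was 5% skim milk for 1 h at RT. Probes were anti-KEAP1, CRBN, NQO1 or HO-1, with HRP anti-β-actin loading control and HRP secondaries. Blots represent 3 independent experiments.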

KEAP1 in HCA7 cells = KEAP1 in HCA7 cells (Homo sapiens, UniProt Q14145); experiment: KEAP1 degradation in HCA7 cells; assay type: cell-based; settings: 48 h
Method in brief: as §1

Chain of KEAP1 in HCA7 cells (Q14145 whole entry): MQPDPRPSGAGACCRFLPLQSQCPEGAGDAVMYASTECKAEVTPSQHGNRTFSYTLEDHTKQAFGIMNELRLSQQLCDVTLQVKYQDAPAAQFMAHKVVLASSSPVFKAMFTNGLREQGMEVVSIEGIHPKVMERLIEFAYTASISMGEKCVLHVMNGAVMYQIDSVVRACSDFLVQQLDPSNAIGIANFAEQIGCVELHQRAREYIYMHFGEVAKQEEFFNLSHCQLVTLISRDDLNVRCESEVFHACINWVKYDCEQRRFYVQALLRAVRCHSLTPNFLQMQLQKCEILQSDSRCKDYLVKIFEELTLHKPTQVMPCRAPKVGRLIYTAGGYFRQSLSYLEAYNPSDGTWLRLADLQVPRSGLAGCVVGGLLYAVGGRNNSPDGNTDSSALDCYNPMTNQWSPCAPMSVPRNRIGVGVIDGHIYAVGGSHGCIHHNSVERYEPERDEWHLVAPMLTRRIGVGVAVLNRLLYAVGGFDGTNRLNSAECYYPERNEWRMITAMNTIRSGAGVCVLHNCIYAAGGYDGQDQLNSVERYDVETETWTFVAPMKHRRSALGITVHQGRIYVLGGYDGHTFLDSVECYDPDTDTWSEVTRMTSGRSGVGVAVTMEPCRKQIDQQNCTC
Chain of KEAP1 in HEK293T cells (Q14145 whole entry): as above

Row | SMILES | mRNA induction of GCLM [1] | mRNA induction of NQO1 [1] | mRNA induction of TALDO1 [1] | induction of luciferase signal compared to the DMSO control group [2] | rescue of cell viability from tBHP, comparison of 14 and 2 (BEAS-2B cells) | ABHD4 abundance (proteomics) (BEAS-2B cells proteome) | abundance of KEAP1 (proteomics) (BEAS-2B cells proteome) | KEAP1 degradation / expression (KEAP1 in HEK293T cells) | HO-1 protein expression [3] | NQO1 protein expression [3] | KEAP1 degradation / expression (KEAP1 in HCA7 cells)
1 | COc1cc(C(CC(=O)O)c2ccc(C)c(CN3C[C@@H](C)Oc4ccccc4S3(=O)=O)c2)cc2nnn(C)c12 (stereo partly drawn) [Compound 2, 3-(7-Methoxy-1-methyl-1H-benzo[d][1,2,3]triazol-5-yl)-3-(4-methyl-3-(((R)-4-methyl-1,1-dioxido-3,4-dihydro-2H-benzo[b][1,4,5]oxathiazepin-2-yl)methyl)phenyl)propanoic acid] | 2 fold | 4 fold | 2 fold | 5- to 6 fold | equal potent | not upregulated | did not affect KEAP1 expression | – | – | – | –
2 | Cc1ccc(C(CC(=O)OC(C)(C)C)c2cc(OCCCCCCCNc3cccc4c3C(=O)N(C3CCC(=O)NC3=O)C4=O)c3c(c2)nnn3C)cc1CN1C[C@@H](C)Oc2ccccc2S1(=O)=O (stereo partly drawn) [Compound 16, tert-Butyl 3-(7-((7-((2-(2,6-Dioxopiperidin-3-yl)-1,3-dioxoisoindolin-4-yl)amino)heptyl)oxy)-1-methyl-1H-benzo[d][1,2,3]triazol-5-yl)-3-(4-methyl-3-(((R)-4-methyl-1,1-dioxido-3,4-dihydro-2H-benzo[b][1,4,5]oxathiazepin-2-yl)methyl)phenyl)propanoate] | – | – | – | – | – | – | – | no impact | no impact | no impact | no impact
3 | COc1cc(C(CC(=O)OC(C)(C)C)c2ccc(C)c(CN3C[C@@H](C)Oc4ccccc4S3(=O)=O)c2)cc2nnn(C)c12 (stereo partly drawn) [Compound 17, tert-Butyl 3-(7-methoxy-1-methyl-1H-benzo[d][1,2,3]triazol-5-yl)-3-(4-methyl-3-(((R)-4-methyl-1,1-dioxido-3,4-dihydro-2H-benzo[b][1,4,5]oxathiazepin-2-yl)methyl)phenyl)propanoate] | – | – | – | – | – | – | – | no impact | no impact | no impact | no impact
